Results reported in ChEMBL document CHEMBL4406821, “Novel dual inhibitors targeting CDK4 and VEGFR2 synergistically suppressed cancer progression and angiogenesis” (Eur J Med Chem, 2019).
Activity calls are given as the source filed them.

Tests used:
HeLa [1] = assay: Induction of apoptosis in human HeLa cells at 40 nM incubated for 48 hrs by annexin V FITC and propidium iodide staining based flow cytometry; assay type: functional, cell-based
Summary of the method: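 Cells were treated for 48 h, stained with FITC Annexin V and PI, and analyzed by flow cytometry to count early and late apoptotic cells.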

HeLa [2] = assay: Induction of cell cycle arrest in human HeLa cells assessed as accumulation in G0/G1 phase at 80 nM incubated for 36 hrs by propidium iodide staining based flow cytometry; assay type: functional
Summary of the method: (§1)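 Cells were treated with graded concentrations for 36 h, then fixed overnight in 70% ice-cold ethanol at 4°C and resuspended in PBS. Staining used 50 µg/ml PI plus 5 µg/ml RNase at 37°C for 30 min. DNA content was analysed by FACS to give G0/G1, S and G2/M fractions.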

T47D [3] = assay: Inhibition of colony formation in human T47D cells at 40 nM incubated for 5 days by crystal violet staining based light microscopy; assay type: functional, cell-based
Summary of the method: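 MDA-MB-231, T-47D, SiHa and HeLa cells seeded at 4×10^3/well and cultured with varying concentrations of drug or vehicle for 5 days. Fixed in 20% methanol, stained with 0.5% crystal violet, photographed under light microscopy. DMEM (T-47D) with 10% FBS, 37°C, 5% CO2.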

T47D [4] = assay: Induction of apoptosis in human T47D cells at 40 nM incubated for 48 hrs by annexin V FITC and propidium iodide staining based flow cytometry; assay type: functional, cell-based
Summary of the method: (§2)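 Annexin V-FITC/PI double staining with flow-cytometric readout. MDA-MB-231, T-47D, SiHa and HeLa cells were treated with graded concentrations for 48 h. MDA-MB-231 and T-47D were grown in DMEM and SiHa in 1640 medium, each with 10% FBS and 1% penicillin/streptomycin at 37°C under 5% CO2. Early- and late-stage apoptotic fractions were scored.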

[5] = biological target: CDK4/Cyclin D3 (Homo sapiens) (UniProt P11802+P30281); assay: Inhibition of recombinant full length human CDK4/Cyclin D3 using Rb-fragmen as substrate at 1 uM incubated for 40 mins by [gamma-33P]-ATP based radiometric assay relative to control; assay type: protein-complex assay
Summary of the method: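 Kinase panel profiling at 1 μM performed by Eurofins KinaseProfiler; percent inhibition reported as mean of two independent experiments.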

SiHa [6] = assay: Inhibition of colony formation in human SiHa cells at 80 nM incubated for 5 days by crystal violet staining based light microscopy; assay type: functional, cell-based
Summary of the method: (§3)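 4 × 10^3 cells per well were cultured with graded concentrations for 5 days. Cells were then fixed with 20% methanol, stained with 0.5% crystal violet and photographed by light microscopy.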

SiHa [7] = assay: Antiangiogenic activity against human SiHa cells xenografted in NOD/SCID BALB/c mouse assessed as reduction in CD31 expression at 40 mg/kg, po measured after 21 days by hematoxylin and eosin staining based immunohistochemistry; assay type: functional, organism-based
Summary of the method: (§4)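 Female NOD/SCID Balb/c mice, 6–8 weeks old, received 2×10^6 SiHa cells subcutaneously in the right flank. Once tumors reached 100 mm³, mice were randomized, 5 per group, and gavaged once daily for 21 days. Formalin-fixed, paraffin-embedded tumor sections were stained with Ki67 or CD31 antibody (1:100, 4 °C overnight), then biotin secondary and ABC-peroxidase/DAB, with hematoxylin counterstain.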

SiHa [8] = assay: Antitumor activity against human SiHa cells xenografted in NOD/SCID BALB/c mouse assessed as tumor growth inhibition at 40 mg/kg, po administered for 21 days; assay type: functional, organism-based
T47D [9] = assay: Antiproliferative activity against human T47D cells assessed as reduction in cell viability measured after 72 hrs by CCK8 assay; assay type: functional, cell-based
Summary of the method: (§5)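 Cells were seeded at 3×10³ cells/well and exposed to a range of concentrations or vehicle for 72 h. Viability was read by CCK-8 at 450 nm, with DMSO as blank and five replicates per sample. IC50 was calculated from the dose-response.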

MDA-MB-231 [10] = assay: Induction of apoptosis in human MDA-MB-231 cells at 40 nM incubated for 48 hrs by annexin V FITC and propidium iodide staining based flow cytometry; assay type: functional, cell-based; summary of the method: as §2
[11] = Toxicity in NOD/SCID BALB/c mouse xenografted with human SiHa cells assessed as body weight at 40 mg/kg, po administered for 21 days; assay type: organism-based; conditions: in vivo, 504 h
Summary of the method: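 Female NOD/SCID Balb/c mice, 6–8 weeks, implanted subcutaneously in right flank with 2×10^6 SiHa cells in 100 µL medium. At 100 mm³ tumors, randomized (5 mice/group) to daily oral gavage. Body weight monitored every 3 days; study ended day 21.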

MDA-MB-231 [12] = assay: Inhibition of colony formation in human MDA-MB-231 cells at 40 nM incubated for 5 days by crystal violet staining based light microscopy; assay type: functional, cell-based; summary of the method: as §3
HeLa [13] = assay: Inhibition of colony formation in human HeLa cells at 80 nM incubated for 5 days by crystal violet staining based light microscopy; assay type: functional, cell-based; summary of the method: as §3
SiHa [14] = assay: Induction of apoptosis in human SiHa cells at 40 nM incubated for 48 hrs by annexin V FITC and propidium iodide staining based flow cytometry; assay type: functional, cell-based; summary of the method: as §2
MDA-MB-231 [15] = assay: Antiproliferative activity against human MDA-MB-231 cells assessed as reduction in cell viability measured after 72 hrs by CCK8 assay; assay type: functional, cell-based; conditions: MDA-MB-231, 72 h; summary of the method: as §5
SiHa [16] = assay: Induction of cell cycle arrest in human SiHa cells assessed as accumulation in G0/G1 phase at 80 nM incubated for 36 hrs by propidium iodide staining based flow cytometry; assay type: functional; summary of the method: as §1
MDA-MB-231 [17] = assay: Antiproliferative activity against human MDA-MB-231 cells at 40 nM assessed as reduction in cell viability incubated for 48 hrs by EdU staining based laser scanning confocal microscopy; assay type: functional
Summary of the method: (§6)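 Cells, 5×10^4, were seeded in 24-well plates and treated for 48 h. They were then labeled using an EdU Apollo 488 imaging kit with Hoechst 33342 nuclear stain and imaged by laser scanning confocal microscopy. Percent EdU-positive cells = EdU-positive/Hoechst-stained × 100%.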

MDA-MB-231 [18] = assay: Induction of apoptosis in human MDA-MB-231 cells assessed as decrease in Bcl2 expression at 40 nM incubated for 48 hrs by Western blot analysis; assay type: functional, cell-based
Summary of the method: (§7)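 Cells were treated for 48 h, washed three times with PBS, and lysed in RIPA buffer. Immunoblots used anti-Rb, anti-phospho-Rb, anti-Ki67 and anti-Bcl-2 (each 1:1000), with β-actin as loading control.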

T47D [19] = assay: Antiproliferative activity against human T47D cells assessed as reduction in cell viability at 40 nM incubated for 48 hrs by EdU staining based laser scanning confocal microscopy; assay type: functional; summary of the method: as §6
T47D [20] = assay: Induction of cell cycle arrest in human T47D cells assessed as accumulation in G0/G1 phase at 40 nM incubated for 36 hrs by propidium iodide staining based flow cytometry; assay type: functional; summary of the method: as §1
SiHa [21] = assay: Induction of apoptosis in human SiHa cells assessed as decrease in Bcl2 expression at 80 nM incubated for 48 hrs by Western blot analysis; assay type: functional, cell-based
Summary of the method: (§8)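 Cancer cells were exposed to graded concentrations for 48 h, washed three times in PBS and lysed in RIPA buffer. Immunoblots were probed with anti-Rb, anti-phospho-Rb, anti-Ki67 and anti-Bcl-2, each at 1:1000. β-actin served as loading control.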

HUVEC [22] = assay: Antiproliferative activity against HUVEC cells assessed as reduction in cell viability at 40 nM measured upto 72 hrs by CCK8 assay; assay type: functional, cell-based; conditions: Homo sapiens
Summary of the method: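 HUVECs, 3×10³ cells/well, kept in 1640 medium with 10% FBS at 37°C and 5% CO₂. Cells were treated at 20 or 40 nM or vehicle, and viability was read by CCK-8 (absorbance 450 nm) at 0, 12, 24, 36, 48, 60 and 72 h. Five replicates per sample.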

SiHa [23] = assay: Antiproliferative activity against human SiHa cells assessed as reduction in cell viability at 80 nM incubated for 48 hrs by EdU staining based laser scanning confocal microscopy; assay type: functional; summary of the method: as §6
T47D [24] = assay: Induction of apoptosis in human T47D cells assessed as decrease in Bcl2 expression at 40 nM incubated for 48 hrs by Western blot analysis; assay type: functional, cell-based; summary of the method: as §8
HeLa [25] = assay: Induction of apoptosis in human HeLa cells assessed as decrease in Bcl2 expression at 80 nM incubated for 48 hrs by Western blot analysis; assay type: functional, cell-based; summary of the method: as §7
SiHa [26] = assay: Antiproliferative activity against human SiHa cells assessed as reduction in cell viability measured after 72 hrs by CCK8 assay; assay type: functional, cell-based; summary of the method: as §5
MDA-MB-231 [27] = assay: Induction of cell cycle arrest in human MDA-MB-231 cells assessed as accumulation in G0/G1 phase at 40 nM incubated for 36 hrs by propidium iodide staining based flow cytometry; assay type: functional; summary of the method: as §1
HeLa [28] = assay: Antiproliferative activity against human HeLa cells assessed as reduction in cell viability at 80 nM incubated for 48 hrs by EdU staining based laser scanning confocal microscopy; assay type: functional; summary of the method: as §6
SiHa [29] = assay: Antitumor activity against human SiHa cells xenografted in NOD/SCID BALB/c mouse assessed as reduction in Ki67 expression at 40 mg/kg, po measured after 21 days by hematoxylin and eosin staining based immunohistochemistry; assay type: functional, organism-based; summary of the method: as §4
HeLa [30] = assay: Antiproliferative activity against human HeLa cells assessed as reduction in cell viability measured after 72 hrs by CCK8 assay; assay type: functional, cell-based; summary of the method: as §5
HUVEC [31] = assay: Antiproliferative activity against HUVEC cells assessed as reduction in cell viability measured after 72 hrs by CCK8 assay; assay type: functional, cell-based; conditions: Homo sapiens; summary of the method: as §5

CCN1CCN(Cc2ccc(Nc3ncc(F)c(-c4cc(F)c5nc(C)n(C(C)C)c5c4)n3)nc2)CC1 [ABEMACICLIB]
62 nM: IC50 (MDA-MB-231 [15])
145 nM: IC50 (T47D [9])
861 nM: IC50 (SiHa [26])
Non-Toxic: Activity [11]
active: Activity (HeLa [1]) | Activity (HeLa [2]) | inhibition (T47D [3]) | Activity (T47D [4]) | inhibition (SiHa [6]) | inhibition (SiHa [7]) | TGI (SiHa [8]) | Activity (MDA-MB-231 [10]) | inhibition (MDA-MB-231 [12]) | inhibition (HeLa [13]) | Activity (SiHa [14]) | Activity (SiHa [16]) | inhibition (MDA-MB-231 [17]) | Activity (MDA-MB-231 [18]) | inhibition (T47D [19]) | Activity (T47D [20]) | Activity (SiHa [21]) | inhibition (HUVEC [22]) | inhibition (SiHa [23]) | Activity (T47D [24]) | Activity (HeLa [25]) | Activity (MDA-MB-231 [27]) | inhibition (HeLa [28]) | inhibition (SiHa [29])
768 nM: IC50 (HeLa [30])
99%: inhibition [5]
403 nM: IC50 (HUVEC [31])
